Assay results reported in ChEMBL document CHEMBL1144183, “Synthesis and biological affinity of new imidazo- and indol-arylpiperazine derivatives: further validation of a pharmacophore model for alpha(1)-adrenoceptor antagonists” (Bioorg Med Chem Lett, 2008).

What was measured:
Rattus norvegicus [1] = species: Rattus norvegicus; test: Ratio of Ki for 5HT1A receptor in rat cortex membrane to Ki for alpha1 adrenoceptor in rat cortex membrane; type: cell membranes
[2] = target: T1, Sodium-dependent serotonin transporter (Homo sapiens, UniProt P31645); type: cell membranes
Target sequence in this assay (P31645 whole entry): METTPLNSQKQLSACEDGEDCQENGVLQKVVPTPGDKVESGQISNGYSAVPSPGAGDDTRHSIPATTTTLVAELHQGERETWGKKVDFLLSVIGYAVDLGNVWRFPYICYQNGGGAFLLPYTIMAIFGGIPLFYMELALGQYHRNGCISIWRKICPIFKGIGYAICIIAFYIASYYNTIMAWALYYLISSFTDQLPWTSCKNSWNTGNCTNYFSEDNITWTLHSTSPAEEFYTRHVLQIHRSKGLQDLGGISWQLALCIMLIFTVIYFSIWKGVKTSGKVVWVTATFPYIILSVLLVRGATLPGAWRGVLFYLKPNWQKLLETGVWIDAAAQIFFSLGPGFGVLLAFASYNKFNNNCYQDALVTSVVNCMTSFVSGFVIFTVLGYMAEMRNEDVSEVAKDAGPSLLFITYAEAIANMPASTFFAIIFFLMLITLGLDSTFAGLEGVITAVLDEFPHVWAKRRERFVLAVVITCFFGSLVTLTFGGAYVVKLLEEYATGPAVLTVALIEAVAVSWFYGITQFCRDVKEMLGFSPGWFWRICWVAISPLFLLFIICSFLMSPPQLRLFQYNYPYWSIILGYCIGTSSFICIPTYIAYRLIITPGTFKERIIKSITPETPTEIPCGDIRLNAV

Rattus norvegicus [3] = species: Rattus norvegicus; test: Ratio of Ki for alpha2 adrenoceptor in rat cortex membrane to Ki for alpha1 adrenoceptor in rat cortex membrane; type: cell membranes
[4] = Displacement of [3H]rauwolscine from alpha2 adrenoceptor in rat cortex membrane; type: cell membranes
Procedure, shortened: (§1)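 Competitive radioligand binding on rat cerebral cortex membranes. IC50 was converted to Ki by Cheng–Prusoff, Ki = IC50/(1+[L]/Kd). Ki is the mean of three separate experiments, each run in triplicate.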

[5] = target: T2, 5-hydroxytryptamine receptor 1A (Rattus norvegicus, UniProt P19327); test: Displacement of [3H]8-OH-DPAT from 5HT1A receptor in rat cortex membrane; type: cell membranes; procedure, shortened: as §1
T2 sequence (P19327 whole entry): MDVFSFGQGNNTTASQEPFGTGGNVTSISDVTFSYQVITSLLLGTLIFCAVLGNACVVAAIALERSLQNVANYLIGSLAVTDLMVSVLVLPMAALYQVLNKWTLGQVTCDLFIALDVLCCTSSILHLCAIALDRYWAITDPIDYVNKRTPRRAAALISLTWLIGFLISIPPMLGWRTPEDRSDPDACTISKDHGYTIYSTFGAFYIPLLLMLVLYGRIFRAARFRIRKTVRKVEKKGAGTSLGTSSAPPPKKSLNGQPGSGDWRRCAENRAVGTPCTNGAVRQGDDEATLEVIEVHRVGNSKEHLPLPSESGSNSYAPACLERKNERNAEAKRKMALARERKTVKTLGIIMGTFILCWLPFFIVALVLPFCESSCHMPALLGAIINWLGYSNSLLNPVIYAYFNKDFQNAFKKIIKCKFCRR

[6] = Displacement of [3H]prazosin from alpha1 adrenoceptor in rat cortex membrane; type: cell membranes; procedure, shortened: as §1
[7] = target: T1, Sodium-dependent serotonin transporter; test: Displacement of [3H]paroxetine from SERT in human platelet membrane at 10 uM; type: cell membranes
Procedure, shortened: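 Compounds were tested at 10 µM, with percent displacement recorded. Where obtainable, Ki was derived from IC50 by Cheng–Prusoff. Assays were run in triplicate.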
Target sequence in this assay (P31645 whole entry, looked up): as the sequence (P31645 whole entry) above

[8] = target: 5-hydroxytryptamine receptor 2A (Homo sapiens, UniProt P28223); test: Displacement of [3H]ketanserine from 5HT2A receptor
Sequence of 5-hydroxytryptamine receptor 2A (P28223 whole entry): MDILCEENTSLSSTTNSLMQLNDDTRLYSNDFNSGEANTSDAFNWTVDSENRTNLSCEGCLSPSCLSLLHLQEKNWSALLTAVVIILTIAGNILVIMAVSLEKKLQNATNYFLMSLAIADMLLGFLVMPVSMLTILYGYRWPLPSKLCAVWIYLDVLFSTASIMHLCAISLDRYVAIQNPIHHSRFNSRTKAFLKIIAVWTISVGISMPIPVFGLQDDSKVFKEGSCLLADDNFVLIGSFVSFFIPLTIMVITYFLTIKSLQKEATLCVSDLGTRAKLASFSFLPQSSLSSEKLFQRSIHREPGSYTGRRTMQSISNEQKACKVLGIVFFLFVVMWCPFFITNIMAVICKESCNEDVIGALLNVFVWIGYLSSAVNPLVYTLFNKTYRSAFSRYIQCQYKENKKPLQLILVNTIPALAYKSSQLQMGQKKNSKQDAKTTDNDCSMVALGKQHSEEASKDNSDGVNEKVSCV

| SMILES | Ratio Ki (Rattus norvegicus [1]) | Ki [2] [nM] | Ratio Ki (Rattus norvegicus [3]) | Ki [4] [nM] | Ki [5] [nM] | Ki [6] [nM] | Activity [7] [%] | Ki [8] [nM] |
| --- | --- | --- | --- | --- | --- | --- | --- | --- |
| CC(C)Oc1ccccc1N1CCN(CCNC(=O)Cn2nc(-n3ccnc3)ccc2=O)CC1 | 8.7 | > 10000 | 8.89 | 1960 | 1910 | 220 | – | – |
| CC(C)Oc1ccccc1N1CCN(CCCCn2nc(-n3ccc4ccccc43)ccc2=O)CC1 | 13.6 | 1040 | 12 | 20.1 | 22.8 | 1.7 | – | – |
| COc1ccccc1N1CCN(C(=O)CCCn2nc(-n3ccnc3)ccc2=O)CC1 | 0.14 | > 10000 | 0.86 | 1900 | 318 | 2190 | 3 | – |
| CC(C)Oc1ccccc1N1CCN(CCCCn2nc(-n3ccnc3)ccc2=O)CC1 | 17 | > 10000 | 110 | 44 | 6.8 | 0.4 | 10 | – |
| CCOc1ccccc1N1CCN(CCCCn2nc(-n3ccnc3)ccc2=O)CC1 | 15.5 | > 10000 | 163 | 147 | 14 | 0.8 | 15 | – |
| O=c1ccc(-n2ccc3ccccc32)nn1CCCCN1CCN(c2cccc(C(F)(F)F)c2)CC1 | 1.03 | 109 | 7.7 | 462 | 62 | 60 | – | 83 |
| COC(=O)[C@H]1[C@H]2C[C@H]3c4[nH]c5ccccc5c4CCN3C[C@H]2CC[C@@H]1O [RAUWOLSCINE] | – | – | – | 4 | – | – | – | – |
| O=c1ccc(-n2ccc3ccccc32)nn1CCCCN1CCN(c2ncccn2)CC1 | 11.1 | > 10000 | 38.1 | 725 | 210 | 19 | 25 | – |
| O=c1ccc(-n2ccnc2)nn1CCCCN1CCN(c2ccc3c(c2)OCCO3)CC1 | 3.73 | > 10000 | 3.9 | 996 | 937 | 251 | 26 | – |
| CCOc1ccccc1N1CCN(C(=O)CCCn2nc(-n3ccnc3)ccc2=O)CC1 | 4.57 | > 10000 | 3.57 | 1760 | 2250 | 492 | 11 | – |
| COc1ccccc1N1CCN(CCNC(=O)Cn2nc(-n3ccnc3)ccc2=O)CC1 | 3 | 3460 | 4.3 | 2970 | 2070 | 688 | – | – |
| O=c1ccc(-n2ccnc2)nn1CCCCN1CCN(c2ncccn2)CC1 | 1.25 | > 10000 | 2.2 | 1550 | 890 | 710 | 5 | – |
| O=c1ccc(-n2ccnc2)nn1CCCCN1CCN(c2cccc(C(F)(F)F)c2)CC1 | – | 230 | 5.6 | 656 | 13 | 118 | – | 166 |
| CCOc1ccccc1N1CCN(CCNC(=O)Cn2nc(-n3ccnc3)ccc2=O)CC1 | 4.9 | 5980 | 13.4 | 3140 | 1150 | 234 | – | – |
| CC(C)Oc1ccccc1N1CCN(C(=O)CCCn2nc(-n3ccnc3)ccc2=O)CC1 | 1.73 | > 10000 | 1.49 | 1340 | 1560 | 897 | 2 | – |
| COc1cc2nc(N3CCN(C(=O)c4ccco4)CC3)nc(N)c2cc1OC [PRAZOSIN] | – | – | – | – | – | 0.24 | – | – |
| CCOc1ccccc1N1CCN(CCCCn2nc(-n3ccc4ccccc43)ccc2=O)CC1 | 24.7 | 639 | 62.6 | 70.1 | 27.7 | 1.1 | – | – |
| O=c1ccc(-n2ccc3ccccc32)nn1CCCCN1CCN(c2ccc3c(c2)OCCO3)CC1 | 44.8 | 177 | 34 | 476 | 627 | 14 | – | – |
